# Measured values pooled from the literature.
# Each line is one published result; the experiments were not run side by side.
# Target: Tyrosine-protein kinase Fgr (FGR, Homo sapiens, UniProt P09769)
SMILES,test,conditions,remaining binding [%]
O=C(c1ccc(Nc2ncc(Cl)c(-c3ccc(Cl)s3)n2)cc1)N1CCC(N2CCCC2)CC1,"cell-free assay, competition with immobilised ligand",1 µM,96
CCC(=N\O)/C(C)=C/c1ccc(F)cc1,"cell-free assay, competition with immobilised ligand",1 µM,67
c1cncc(-c2cccc(Nc3nccc(NC4CCCCC4)n3)c2)c1,"binding, competition with immobilised ligand",10 µM,14
COc1cnc(Nc2cccc(S(N)(=O)=O)c2)nc1N1CCN(c2ccccc2)C(=O)C1,"binding, competition with immobilised ligand",1 µM,100
CC(=O)Nc1c(C(C)=O)c(=O)n(C)c2nc(-c3ccc(Cl)cc3Cl)c(-c3ccc(Cl)cc3)cc12,"cell-free assay, competition with immobilised ligand",1 µM,100
COc1cnc(Nc2cccc(S(N)(=O)=O)c2)nc1N1CCN(c2ccccc2)CC1,"binding, competition with immobilised ligand",1 µM,95
O=C(Nc1c[nH]nc1C(=O)NC1CCNCC1)c1cc(F)cc(F)c1,"binding, competition with immobilised ligand",1 µM,100
Cc1cnn2ncc(-c3ccnc(N(C)C)n3)c2c1,binding,1 µM,100
O=C(NCc1ncc(C(F)(F)F)cc1Cl)c1ccc2c(c1)C1(CCS(=O)(=O)CC1)[C@H](C1CC1)N2S(=O)(=O)c1ccc(F)cc1,"cell-free assay, competition with immobilised ligand",1 µM,100
O=C(NCCCN1CCOCC1)c1ccc(Nc2ncc(Cl)c(-c3ccc(Cl)s3)n2)cc1,"cell-free assay, competition with immobilised ligand",1 µM,91
COc1ncc2cc3ccccc3nc2c1C#N,"cell-free assay, competition with immobilised ligand",5 µM,100
c1cnn2ncc(-c3ccnc(N4CCC45COC5)n3)c2c1,binding,1 µM,100
C[C@H](c1cccc(C#N)c1)n1cc(Cl)cc(C(N)=O)c1=N,"cell-free assay, competition with immobilised ligand",1 µM,80
N[C@@H]1CCN(c2nccc(-c3cnn4ncccc34)n2)C1,binding,1 µM,100
O=C(c1ccc(Nc2ncc(Cl)c(-c3cc4ccccc4s3)n2)cc1)N1CCC(N2CCCC2)CC1,"cell-free assay, competition with immobilised ligand",1 µM,92
C[C@H]1CCN(c2nccc(-c3cnn4ncccc34)n2)C1,binding,1 µM,100
FC(F)(F)Oc1cccc(-c2cnc3ccc(-c4ccncc4)nn23)c1,"cell-free assay, competition with immobilised ligand",5 µM,69
COc1ccnn2ncc(-c3ccnc(N(C)C)n3)c12,binding,1 µM,76
Cc1noc([C@H]2C[C@@H](c3ccc(C(F)(F)F)cc3)CN(C(=O)N3CCS(=O)(=O)C3)C2)n1,"cell-free assay, competition with immobilised ligand",1 µM,100
CN(C)c1nccc(-c2cnc3ncccn23)n1,binding,1 µM,100
CN(C)CC#Cc1ccc(OCCCc2sc(N3CCc4cccc(C(=O)Nc5nc6ccccc6s5)c4C3)nc2C(=O)O)c(F)c1,"cell-free assay, competition with immobilised ligand",1 µM,100
